Key:
SCLC = assay: Cytotoxicity in SCLC (human lung carcinoma) cell line.; type: functional, cell-based
NCI = assay: Complete inhibition of cell growth of 60-human tumor cell line detected by National Cancer Institute.; type: functional, cell-based; conditions: read-out: Log IC50 (converted)
Method in brief: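 National Cancer Institute preclinical 60 human tumour cell line drug discovery screen. Read-out is the log IC₅₀ (M) at which complete inhibition of cell growth is detected in at least one cell line. Scored qualitatively: +++ at -7.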

[1] = biological target: DNA topoisomerase II (Homo sapiens) (UniProt P11388+Q02880); assay: Relative activity to induce mammalian DNA topoisomerase II-mediated DNA cleavage; type: functional
HL-60 = assay: Cytotoxicity in HL-60 (human leukemia) cell line.; type: functional, cell-based

Row | SMILES | Activity [1] | IC50 (SCLC) | concentration for complete growth inhibition (NCI) | IC50 (HL-60)
1 | COc1ccc2c3c(oc2c1)C(=O)c1c(OC)ccc(OC)c1C3=O | 2 | 1000 nM | – | 14500 nM
2 | COc1ccc(OC)c2c1C(=O)C(Cl)=C(Oc1cccc(O)c1)C2=O | 10 | 300 nM | 1000 nM | 67 nM
3 | COc1cccc(OC2=C(Oc3cccc(OC)c3)C(=O)c3c(OC)ccc(OC)c3C2=O)c1 | 0 | 1000 nM | 100 nM | 160 nM
4 | COc1ccc(OC)c2c1C(=O)C(Cl)=C(Cl)C2=O | 200 | 1000 nM | – | 220 nM
5 | O=C1C=CC(=O)c2c(O)c(Oc3ccccc3)c(Oc3ccccc3)c(O)c21 | 500 | 100 nM | 100 nM | 130 nM
6 | O=C1C=CC(=O)c2c(O)c(Oc3ccccc3)c(Cl)c(O)c21 | 4000 | 250 nM | 100 nM | 220 nM
7 | COc1cc(OC)cc(OC2=C(Cl)C(=O)c3c(OC)ccc(OC)c3C2=O)c1 | 100 | 2000 nM | 1000 nM | 120 nM
8 | COc1cc(OC)cc(OC2=C(Cl)C(=O)c3c(OC(C)=O)ccc(OC(C)=O)c3C2=O)c1 | 50 | 1100 nM | 1000 nM | 500 nM
9 | COc1c(Cl)c(Cl)c(OC)c2c1C(=O)C=CC2=O | 10 | 750 nM | – | 1000 nM
10 | Cc1ccc[n+](C2=C([O-])C(=O)c3c(O)ccc(O)c3C2=O)c1 | 0.5 | > 10000 nM | – | 30000 nM
11 | O=C1C=CC(=O)c2c(O)c(Cl)c(Cl)c(O)c21 | – | 300 nM | – | 49 nM
12 | COc1cccc(OC2=C(Cl)C(=O)c3c(OC)ccc(OC)c3C2=O)c1 | 20 | 2000 nM | 1000 nM | 440 nM
13 | COc1cccc(OC2=C(Cl)C(=O)c3c(OC(C)=O)ccc(OC(C)=O)c3C2=O)c1 | 200 | 5000 nM | 1000 nM | 200 nM

More lines, main results first:

Row | Activity [1] | SMILES | IC50 (SCLC) | concentration for complete growth inhibition (NCI) | IC50 (HL-60)
14 | 50 | COc1cc(OC)cc(OC2=C(Cl)C(=O)c3c(O)ccc(O)c3C2=O)c1 | 750 nM | 1000 nM | 70 nM
15 | 2 | COc1cc(OC)c2c3c(oc2c1)C(=O)c1c(OC)ccc(OC)c1C3=O | > 10000 nM | 10000 nM | 128000 nM
16 | 100 | O=C1C(Cl)=C(Oc2cccc(O)c2)C(=O)c2c(O)ccc(O)c21 | 450 nM | 1000 nM | 160 nM
17 | 800 | COc1cccc(OC2=C(Cl)C(=O)c3c(O)ccc(O)c3C2=O)c1 | 500 nM | 1000 nM | 200 nM
18 | 2000 | O=C1c2oc3cc(O)cc(O)c3c2C(=O)c2c(O)ccc(O)c21 | 1500 nM | 100 nM | 390 nM
19 | > 100000 | O=C1c2ccccc2C(=O)c2c1oc1cc(O)cc(O)c21 | 1030 nM | 1000 nM | –
20 | 200 | O=C1C(Cl)=C(Oc2cc(O)cc(O)c2)C(=O)c2c(O)ccc(O)c21 | 500 nM | 1000 nM | 250 nM
